Data as given in ChEMBL document CHEMBL1125534, “Omega-[(omega-arylalkyl)aryl]alkanoic acids: a new class of specific LTA4 hydrolase inhibitors” (J Med Chem, 1992).

Key:
[1] = Inhibition of LTB4 biosynthesis by porcine leukocytes at LTA4 hydrolase level at a concentration of 2*10e-5 M; assay type: functional, Sus scrofa
Procedure, shortened: (§1)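 Porcine leukocyte homogenate (cells at 10⁸/mL, sonicated) with CaCl₂ and ATP each at 2 mmol/L final. Preincubated 3 min at 25 °C with inhibitor (in ethanol or PBS) plus 5,8,11,14-[…] acid 4 μmol/L final to block 12-LO. Then incubated 5 min at 37 °C with [1-¹⁴C]arachidonic acid. LTB₄ and 6-trans-isomers separated by HPLC with radioactivity detection. Mean of ≥3 experiments.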

[2] = Evaluated for the inhibitory activity against Leukotriene A4 hydrolase; parameters: species or system Sus scrofa; procedure, shortened: as §1
[3] = tested on: Leukotriene A-4 hydrolase (Sus scrofa); assay: Inhibition of LTA4 hydrolase mediated LTB4 biosynthesis by porcine leukocytes at 2*10e-5M
[4] = tested on: Leukotriene A-4 hydrolase (Sus scrofa); assay: Inhibitory activity against Leukotriene A4 hydrolase at 30 mg/kg (po) in rat plasma extracts
[5] = tested on: Leukotriene A-4 hydrolase (Sus scrofa); assay: Inhibitory activity against Leukotriene A4 hydrolase at 100 mg/kg (po) in rat plasma extracts
[6] = tested on: Leukotriene A-4 hydrolase (Sus scrofa); assay: Inhibitory activity against Leukotriene A4 hydrolase at 100 mg/kg (po) in rat plasma
[7] = tested on: Leukotriene A-4 hydrolase (Sus scrofa); assay: Inhibitory activity against Leukotriene A4 hydrolase at 5 mg/kg (po) in rat plasma extracts
[8] = tested on: Leukotriene A-4 hydrolase (Sus scrofa); assay: Inhibitory activity Leukotriene A4 hydrolase at 5 mg/kg (po) in rat plasma

IC50 [2] | inhibition [3] | SMILES | Inhibition [1] | also measured
– | – | O=C(O)CCCCCCc1ccc(-c2ccccc2)cc1 | 41% | –
6.2 µM | 74% | O=C(O)CCCCCSc1ccc(CCCc2ccccc2)cc1 | – | inhibition [4]: 20%; inhibition [5]: 12%
– | – | O=C(O)CCCCCCc1ccc(Cc2ccc3ccccc3n2)cc1 | 48% | –
– | – | O=C(O)CCCC(=O)NCc1ccc(CCCc2ccccc2)s1 | 38% | –
– | – | O=C([O-])CCCCCCCc1ccc(CCCc2ccccc2)s1.[Na+] | 0% | –
6.3 µM | 82% | O=C(O)CCCC(=O)CCc1ccc(CCCc2ccccc2)s1 | – | –
188 µM | 19% | O=C(O)CCCCCCc1ccc(Cc2ccc(C(F)(F)F)cc2)cc1 | – | –
– | – | O=C(O)CCCCC[S+]([O-])c1ccc(CCCc2ccccc2)s1 (configuration not stated) | 0% | –
– | – | COc1ccc(CCCc2ccc(SCCCCCC(=O)O)cc2)cc1 | 35% | –
2.9 µM | – | O=C(O)CCCCCCc1ccc(CCCc2ccccc2)s1 | – | inhibition [6]: 82%; inhibition [7]: 0%; inhibition [4]: 44%
– | – | O=C(O)CCCCCCc1ccc(CCCc2ccc(O)cc2)s1 | 69% | –
– | – | O=C(O)CCCCCCc1ccc(-c2ccccc2)s1 | 67% | –
6.2 µM | 73% | O=C(O)CCCC(O)CCc1ccc(CCCc2ccccc2)s1 (configuration not stated) | – | –
– | – | O=C(O)CCCNC(=O)Cc1ccc(CCCc2ccccc2)s1 | 12% | –
– | – | NC(=O)CCCCCCc1ccc(CCCc2ccccc2)s1 | 0% | –
– | – | O=C(O)CCCCCCc1ccc(Cc2ccnc3ccccc23)cc1 | 0% | –
72.5 µM | 53% | O=C(O)CCCCCCc1ccc(Cc2ccc([N+](=O)[O-])cc2)cc1 | – | –
– | – | O=C(O)CCCCCCc1ccc(Cc2cccc3ccccc23)cc1 | 0% | –
9.7 µM | 80% | COc1ccc(CCCc2ccc(CCCCCCC(=O)O)s2)cc1 | – | –
– | – | O=C(O)CCCCCCc1ccc(CCCc2ccc(Cl)cc2)s1 | 63% | –
2.8 µM | 79% | O=C(O)CCCCCSc1ccc(CCCc2ccccc2)s1 | – | inhibition [7]: 4%; inhibition [4]: 19%; inhibition [5]: 19%

IC50 [2] | inhibition [3] | SMILES | Inhibition [1] | also measured
– | – | c1ccc(CCCc2ccc(CCCCCCC3N=NN=N3)s2)cc1 | 29% | –
5 µM | 85% | O=C(O)CCCCCCc1ccc(Cc2cnc3ccccc3c2)cc1 | – | inhibition [7]: 27%; inhibition [4]: 19%; inhibition [5]: 27%
– | – | O=C([O-])CCCCc1ccc(CCCc2ccccc2)s1.[Na+] | 0% | –
– | – | CN(C)c1ccc(Cc2ccc(CCCCCCC(=O)O)cc2)cc1 | 29% | –
– | – | O=C(O)CCCCCCc1ccc(Cc2ccccc2Cl)cc1 | 0% | –
9.1 µM | 82% | O=C(O)CCCCCSc1ccc(Cc2ccccc2)cc1 | – | –
– | – | O=C(O)CCCCCCCc1ccc(CCCc2ccccc2)cc1 | 45% | –
3.5 µM | 86% | O=C(O)CCCCCCc1ccc(CCc2ccccc2)s1 | – | –
– | – | O=C(O)CCCCCC(=O)c1ccc(CCCc2ccccc2)s1 | 66% | –
– | – | CC(=O)Nc1ccc(Cc2ccc(CCCCCCC(=O)O)cc2)cc1 | 41% | –
0.9 µM | 89% | Nc1ccc(Cc2ccc(CCCCCCC(=O)O)cc2)cc1 | – | inhibition [7]: 29%; inhibition [5]: 31%
– | – | N#CCCCCCCc1ccc(CCCc2ccccc2)s1 | 0% | –
– | – | O=C(O)CCCCCCc1ccc(CCCc2cccc(Cl)c2)s1 | 45% | –
– | – | O=C(O)CNC(=O)CCCc1ccc(CCCc2ccccc2)s1 | 53% | –
– | – | O=C(O)CCCCCS(=O)(=O)c1ccc(Cc2ccccc2)cc1 | 2% | –
– | – | O=C([O-])CCCCc1ccc(CCCc2ccccc2)cc1.[Na+] | 35% | –
– | – | COC(=O)COCCCCc1ccc(CCCc2ccccc2)s1 | 66% | –
3 µM | 79% | O=C(O)CCCCCCc1ccc(Cc2ccccc2)cc1 | – | –
– | – | O=C(O)CCCCCC(=O)c1ccc(CCCc2ccccc2)cc1 | 27% | –
3.4 µM | 76% | O=C(O)CCCCCCc1ccc(CCCc2ccccc2)cc1 | – | inhibition [4]: 15%
7.2 µM | 73% | O=C(O)CCCCCCc1ccc(Cc2ccc(Cl)cc2)cc1 | – | inhibition [7]: 22%; inhibition [5]: 7%

IC50 [2] | inhibition [3] | SMILES | Inhibition [1] | also measured
30 µM | 43% | O=C(O)CCCCCCc1ccc(CCc2ccccc2)cc1 | – | –
15 µM | 51% | O=C(O)CCCCCCc1ccc(Cc2ccccc2)s1 | – | –
7.7 µM | 76% | O=C(O)CCCCCCc1ccc(Cc2ccccn2)cc1 | – | –
1.5 µM | 90% | O=C(O)COCCCCc1ccc(CCCc2ccccc2)s1 | – | inhibition [8]: 40%; inhibition [4]: 54%; inhibition [5]: 73%
– | – | O=C(O)CCCCCCc1ccc(Cc2cccnc2)cc1 | 65% | –
– | – | O=C(O)CCCCCOc1ccc(Cc2ccccc2)cc1 | 69% | –
– | – | O=C(O)CCCCCS(=O)(=O)c1ccc(CCCc2ccccc2)s1 | 0% | –
– | – | CS(=O)(=O)Nc1ccc(Cc2ccc(CCCCCCC(=O)O)cc2)cc1 | 0% | –
– | – | O=C(O)CCCCCc1ccc(CCCc2ccccc2)s1 | 61% | –
– | – | O=C(O)CCCCCCc1ccc(Cc2ccncc2)cc1 | 43% | –
9.2 µM | 69% | COc1ccc(Cc2ccc(CCCCCCC(=O)O)cc2)cc1 | – | –
– | – | CC(C)(CCCCCc1ccc(CCCc2ccccc2)s1)C(=O)O | 46% | –
– | – | O=C(O)CCCCCCc1ccc(Cc2ccc3ccccc3c2)cc1 | 22% | –
21.1 µM | 63% | Cc1ccc(Cc2ccc(CCCCCCC(=O)O)cc2)cc1 | – | –
1.7 µM | 100% | NC(=O)Nc1ccc(Cc2ccc(CCCCCCC(=O)O)cc2)cc1 | – | –
– | – | O=C(O)CCCCCc1ccc(CCCc2ccccc2)cc1 | 43% | –
– | – | O=C([O-])CCCCCCc1ccc(CCCCc2ccccc2)s1.[Na+] | 0% | –
– | – | O=C(O)CCCCCCc1ccc(Cc2ccc(O)cc2)cc1 | 56% | –
– | – | CC(C)(C)c1ccc(Cc2ccc(CCCCCCC(=O)O)cc2)cc1 | 0% | –
– | – | CNc1ccc(Cc2ccc(CCCCCCC(=O)O)cc2)cc1 | 78% | –
